Measured values pooled from the literature.
Compare with care: the assays were run in different laboratories.
Target: Dual specificity mitogen-activated protein kinase kinase 7 (MAP2K7, Homo sapiens, UniProt O14733)
One construct used (O14733 1-419): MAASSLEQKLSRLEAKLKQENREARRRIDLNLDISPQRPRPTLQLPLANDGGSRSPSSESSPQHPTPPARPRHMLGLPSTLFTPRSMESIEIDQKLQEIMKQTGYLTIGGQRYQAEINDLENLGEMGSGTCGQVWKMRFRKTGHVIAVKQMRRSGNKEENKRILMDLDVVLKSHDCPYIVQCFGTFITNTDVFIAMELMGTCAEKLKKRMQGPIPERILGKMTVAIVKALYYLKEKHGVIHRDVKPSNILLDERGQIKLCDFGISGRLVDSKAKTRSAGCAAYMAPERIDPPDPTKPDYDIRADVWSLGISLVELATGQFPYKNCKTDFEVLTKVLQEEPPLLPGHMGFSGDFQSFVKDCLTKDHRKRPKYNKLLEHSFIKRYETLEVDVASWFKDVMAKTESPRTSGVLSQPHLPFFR

| Structure (SMILES) | assay | conditions | remaining binding |
| --- | --- | --- | --- |
| CN(C)CC#Cc1ccc(OCCCc2sc(N3CCc4cccc(C(=O)Nc5nc6ccccc6s5)c4C3)nc2C(=O)O)c(F)c1 | cell-free assay, competition with immobilised ligand | 1 µM | 69% |
| C[C@@H]1CCN(c2nccc(-c3cnn4ncccc34)n2)C1 | binding | 1 µM | 100% |
| COc1ncc2cc3ccccc3nc2c1C#N | cell-free assay, competition with immobilised ligand | 5 µM | 95% |
| CC1=C(C#N)[C@@H](c2ccc3[nH]nc(C)c3c2)C(C#N)=C(c2ccc(Cl)cc2)N1 | cell-free assay, competition with immobilised ligand | 1 µM | 92.2% |
| CN(CCCC(F)(F)F)c1nccc(-c2cnn3ncccc23)n1 | binding | 1 µM | 100% |
| O=S(=O)(NC1CCC(c2cc(F)ccc2F)(S(=O)(=O)c2ccc(Cl)cc2)CC1)C(F)(F)F (centres unmarked) | cell-free assay, competition with immobilised ligand | 1 µM | 100% |
| CN(c1nccc(-c2cnn3ncccc23)n1)C1CC1 | binding | 1 µM | 100% |
| FC(F)(F)Oc1cccc(-c2cnc3ccc(-c4ccncc4)nn23)c1 | cell-free assay, competition with immobilised ligand | 5 µM | 96% |
| Nc1ncc2c(n1)-c1c([nH]c3ccc(C#CC4CC4)cc13)CCCC2 | binding, competition with immobilised ligand | 1 µM | 100% |
| O=C(NCC1CCOCC1)c1n[nH]cc1NC(=O)c1c(F)cccc1F | binding, competition with immobilised ligand | 1 µM | 84% |
| CNC(=O)[C@@H]1CC[C@@H](n2c(-c3ccc4cnccc4c3)nc3ccc(C(=O)NCc4cccc(C(N)=O)c4)cc32)C1 | binding, competition with immobilised ligand | 1 µM | 100% |
| CN(C)C(=O)Cn1cc(-c2nc([C@@](C)(c3ccc(-c4cnc(N)nc4)cc3)C3CC3)no2)cn1 | cell-free assay, competition with immobilised ligand | 1 µM | 94% |
| c1cnn2ncc(-c3ccnc(N4CCC45COC5)n3)c2c1 | binding | 1 µM | 72% |
| CS(=O)(=O)N1CCCC(NC(=O)[C@H](CCC2CCCCC2)NC(=O)c2ccc(CNc3ncnc4c3nnn4-c3ccccc3)cc2)C1 (some centres unmarked) | cell-free assay, competition with immobilised ligand | 0.1 µM | 100% |
| O=C(c1ccc(Nc2ncc(Cl)c(-c3ccc(Cl)s3)n2)cc1)N1CCC(N2CCCC2)CC1 | binding, competition with immobilised ligand | 1 µM | 82% |
| Cc1nc(Cc2cccc(C(F)(F)F)c2)sc1-c1ccc(C(N)=O)nc1 | cell-free assay, competition with immobilised ligand | 1 µM | 100% |
| Cc1cnn2ncc(-c3ccnc(N(C)C)n3)c2c1 | binding | 1 µM | 71% |
| Cc1cnc(Nc2ccc(C(=O)N3CCC(N4CCCC4)CC3)cc2)nc1-c1cc2ccccc2s1 | binding, competition with immobilised ligand | 1 µM | 81% |
| CN(C)c1nccc(-c2cnn3ncccc23)n1 | binding | 1 µM | 100% |
| O=C(NCCCN1CCOCC1)c1ccc(Nc2ncc(Cl)c(-c3ccc(Cl)s3)n2)cc1 | binding, competition with immobilised ligand | 1 µM | 87% |
